Consider six molecules from ChEMBL document CHEMBL5104200, “Discovery and Biological Characterization of PRMT5:MEP50 Protein-Protein Interaction Inhibitors” (J Med Chem, 2022).

Active and inactive are the calls of the source. The calls are words filed in the database; no cut-off is given here.

Test [1] concerns the target T1, PRMT5/MEP50 complex (Homo sapiens) (UniProt O14744+Q9BQA1). The test is described as follows: Inhibition of PRMT5/MEP50 (unknown origin) protein-protein interaction expressed in COS-1 cells at 10 uM incubated for 18 hrs by BiFC screening analysis relative to control. The class given is cell-based. An outline of the steps:
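Transfected COS-1 cells (VN-PRMT5, VC-MEP50, NLS-CFP) treated at 10 µM or DMSO six hours after transfection; imaged 24 h after transfection. Per-cell YFP:CFP mean intensity ratio normalized to DMSO gives BiFC efficiency; inhibition = 100% minus efficiency. Single biological replicate screen.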

The target in test [2] is T1, PRMT5/MEP50 complex (Homo sapiens). The test can be described thus: Inhibition of PRMT/MEP50 (unknown origin) protein-protein interaction expressed in COS-1 cells incubated for 18 hrs by BiFC screening analysis. The class given is cell-based. The conditions noted are these: DDE = dose-dependent effect. The gist of the method: (§1)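 COS-1 seeded 50,000 cells/well, co-transfected with Myc-VN155-PRMT5, HA-VC-MEP50 and FLAG-NLS-CFP. After 24 h transfection, treated 18 h at 0.5 µM or 0.25 µM (separate screens), then imaged (YFP, CFP). Per-cell YFP:CFP ratio normalized to DMSO gives BiFC efficiency; % inhibition = 100% − efficiency. Single biological replicate screens.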

The target is the same in test [3]. The test can be described thus: Inhibition of PRMT5/MEP50 (unknown origin) protein-protein interaction expressed in COS-1 cells at 0.25 uM incubated for 18 hrs by BiFC screening analysis relative to control. The class given is cell-based. The gist of the method:
as §1

Another test concerns COS-1. The test can be described thus: Induction of cell death in African green monkey COS-1 cells at 10 uM. The class given is functional, cell-based. The conditions noted are these: Chlorocebus aethiops.
The subject of test [4] is LNCaP. The test is described as follows: Induction of cell death in human LNCaP cells incubated for 72 hrs by MTT assay. The class given is functional, cell-based. An outline of the steps: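 LNCaP seeded 7,000 cells/well, attached 24 h, then given an 11-point dilution series plus DMSO control (constant 0.25% DMSO) for 72 h at 37 °C, 5% CO2. MTT at 0.5 mg/mL in complete RPMI for 4 h, then dissolved in DMSO and read at 570 nm. IC50 from regression curve; mean of three biological replicates.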
In general terms: Tetrazolium dyes change colour on reduction, which living cells bring about.

In test [5] the target is T1, PRMT5/MEP50 complex (Homo sapiens). The test is described as follows: Inhibition of PRMT5/MEP50 protein-protein interaction in human LNCaP cells assessed as reduction in TGF-beta signalling after 72 hrs.
Test [6] has as its system LNCaP. The test can be described thus: Upregulation of RB1 gene expression in human LNCaP cells at 500 nM after 72 hrs by RT-qPCR analysis. The class given is functional, cell-based. An outline of the steps:
(§2)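 LNCaP seeded in 6 or 10 cm dishes, attached 24 h, treated 500 nM or DMSO for 72 h. RNA by Trizol, integrity checked on agarose gel. RT-qPCR in technical triplicate, CT normalized to GAPDH; three biological replicates, Student's t-test.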

Another test concerns A549. The test can be described thus: Cytotoxicity against human A549 cells after 72 hrs by MTT assay. The class given is functional, cell-based. As to conditions: A549, 72 h.
For test [7], the target named is T1, PRMT5/MEP50 complex (Homo sapiens). The test is described as follows: Inhibition of PRMT5 /MEP50 protein-protein interaction in human LNCaP cells assessed as increase in IVL gene expression at 500 nM after 72 hrs by RT-qPCR analysis. A general note: In qPCR the cycle at which signal appears reflects the starting amount.
Test [8] shares this target. The test is described as follows: Inhibition of PRMT5 /MEP50 protein-protein interaction in human LNCaP cells assessed as reduction in H4R3me2 level after 72 hrs by densitometry method. The class given is cell-based. The conditions noted are these: DDE = dose-dependent effect. The gist of the method:
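LNCaP treated 72 h; lysed in RIPA with protease inhibitors, protein by Bradford, 20 µg loaded on 15% gel. Blotted with anti-H4R3 and anti-H4R3me2s, IRDye 800CW secondary, infrared imaging. H4R3me2s integrated intensity normalized to H4R3 versus DMSO; three biological replicates, t-test.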

Test [9] shares this target. The test can be described thus: Inhibition of PRMT5 /MEP50 protein-protein interaction in human LNCaP cells at 500 nM incubated for 24 hrs by co-immunoprecipitation method. The class given is cell-based. The gist of the method:
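LNCaP treated 500 nM or DMSO for 24 h, lysed 1 h at 4 °C in Tris pH 7.4/NaCl/EDTA/Triton buffer with protease inhibitors. 1 mg/mL lysate immunoprecipitated overnight with anti-PRMT5, anti-MEP50 or rabbit IgG on protein A beads. Blots probed for PRMT5 and MEP50; signal normalized to 0.4% input.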

Test [10] relates to LNCaP. The test can be described thus: Upregulation of PTEN gene expression in human LNCaP cells at 500 nM after 72 hrs by RT-qPCR analysis. The class given is functional, cell-based. An outline of the steps:
as §2

Test [11] concerns the target T1, PRMT5/MEP50 complex (Homo sapiens). The test is described as follows: Inhibition of PRMT5/MEP50 (unknown origin) protein-protein interaction expressed in COS-1 cells at 250 to 500 nM incubated for 18 hrs by BiFC screening analysis relative to control. The class given is cell-based. The conditions noted are these: dose 250-500 nM. An outline of the steps:
as §1

`c1ccc(-n2cnc3ccccc32)cc1`: in test [1], the inhibition – broadly, the percentage by which the read-out fell short of the control – is 24%.
As to `CCCCC(=O)Nc1sc2c(c1C(=O)NC1CCS(=O)(=O)C1)CCC(C(C)(C)C)C2` (stereo not drawn), in test [1], the inhibition was determined as 24%.
The molecule `Cn1cc(C(=O)NCC2CCN(C(=O)c3nc(-c4ccccc4)n4c3CCCCC4)CC2)cn1` came in with an inhibition in [1] of 24%.
In turn, `CCN(CC)c1ccc(/C=C2\S/C(=N/NC(=O)c3ccc(Cl)cc3Cl)NC2=O)cc1` returned an inhibition in test [1] of 24%.
Consider `Cc1noc(C)c1COc1cccc(C(=O)NNC(=O)c2ccc3ccccc3n2)c1`, for which the inhibition result in test [2] is “Dde”; in [3], 41%. Besides, the result in the test on COS-1 was Active. Further, half-maximal inhibition in the test on LNCaP [4] (IC50) was put at 1660 nM.
Consider `CCc1noc(C)c1COc1cccc(C(=O)NNC(=O)c2ccc3ccccc3n2)c1`, for which the inhibition entry in test [5], in test [7] and in test [11] was “Active” each time. For the same molecule, the result with LNCaP [6] and with LNCaP [10] was Active. In addition, the values for the IC50 with A549 and with LNCaP [4] were 447 nM and 430 nM, respectively. The inhibition entry in [8] is “Dde”; in test [9], 65.4%. Moreover, in the test on LNCaP [4] (DDE = dose-dependent effect), the Activity result is “Dde”.
